Assay results reported in PubChem BioAssay AID775 (SRMLSC, 2007).
In all, about 130,000 compounds went through this assay and about 900 (0.69%) were called active. This excerpt belongs to a sample that is enriched for actives. A number with no mark means an inactive call.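 How the source made its calls: active means inhibition above a set limit, placed 3 SD over the median of all compounds (cut at about 26% in these data); inactive means the rest.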

Assay: compounds extending yeast replicative lifespan, primary screen, S. cerevisiae, OD615 (AID 775);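 further: 0% = nicotinamide-treated wells and 100% = cells grown without nicotinamide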
Settings: S. cerevisiae growth with nicotinamide, at 10 µM, stronger effect = higher value, deaD strain in restrictive glucose medium
How it was run: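 Assay system: DeaD-strain S. cerevisiae. Medium: CSMM-D glucose medium, restrictive. Reagent: nicotinamide, 1.5 mM, co-present with compound. Compound: 10 µM single point, 0.25% DMSO. Schedule: culture preincubation 4 h, compound exposure 48 h, both 30 °C. Detection: absorbance at 615 nm.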

SMILES | inhibition of the nicotinamide effect
CC(C)C(=O)N1CCN(CCN=CC2=C(O)CC(c3ccco3)CC2=O)CC1 (centres undefined) | -8.76%
Nc1nc(SCC(=O)NNc2c(Cl)cc(Cl)cc2Cl)n[nH]1 | 1.57%
Cc1cccc(N2CCN(C(=O)c3cccc(S(=O)(=O)N4CCc5ccccc5C4)c3)CC2C)c1 (centres undefined) | 9.33%
Cc1cc(C)c(NC(=S)N2CCCC2C(=O)O)c(C)c1 (centres undefined) | -4.99%
COc1ccc(C)cc1NC(=O)C(OC(=O)c1cccc(S(=O)(=O)N(C)c2ccccc2)c1)c1ccccc1 (centres undefined) | -5.56%
O=C(/C=C/c1cccc([N+](=O)[O-])c1)NCCSCc1ccco1 | -4.01%
O=C(Cc1ccccc1)NNC1CC(=O)N(c2ccc(Br)cc2)C1=O (centres undefined) | -4.42%
COc1ccc(C2C(C(=O)N3CCN(c4ccc(OC)cc4)CC3)c3ccccc3C(=O)N2C)cc1 (centres undefined) | -6.01%
CC(=O)c1c(O)cc2n(c1=O)-c1ccc(Cl)cc1C2(C)C | 50.9% (active)
CCn1c(NC(=O)c2nn(C)cc2Br)nc2ccccc21 | -7.14%
CC(NC(=S)Nc1ccc(S(N)(=O)=O)cc1)c1ccc2c(c1)OCO2 (centres undefined) | -4.33%
COC(=O)C1=C(NC(=O)C(C)(C)C)CCS1 | -1.21%
Cc1ccc(OCCOCCOc2ccc(Br)cc2/C=N\NC(=O)c2ccncc2)cc1 | -1.41%
O=S(=O)(NCCSc1ccccn1)c1ccc(Cl)cc1 | 10.5%
O=C(NC(CC(=O)N1CCN(c2ccccc2)CC1)c1ccccc1)c1ccccc1Cl (centres undefined) | 35.4% (active)
Cc1cccc(N2Cc3ccccc3C2=NC(=O)c2ccc(Cl)nc2)c1 | 34.6% (active)
COc1ccc(NC(=O)COC(=O)c2ccc(NS(=O)(=O)/C=C/c3ccccc3)cc2)cc1 | 3.99%
COc1ccc(C(CC(=O)Nc2ccc(C)cc2)NC(=O)C(F)(F)F)cc1 (centres undefined) | -0.39%
COc1cc(OC)nc(S(C)(=O)=O)n1 | 2.39%
CCN(CC)CCn1c(/N=C/c2cc(Br)ccc2O)nc2ccccc21 | 37.7% (active)
O=C(COC(=O)CCCNC(=O)c1ccc(Cl)cc1)Nc1cc(Cl)ccc1Cl | 5.47%
O=C(N/N=C/c1coc2ccccc2c1=O)c1cc2ccccc2o1 | 19.2%
Cc1ccc2nc(-c3cccnc3)c(NC3CCCC3)n2c1 | -2.42%
Cc1cccc(CC(=O)N2CCN=C2SCc2ccc([N+](=O)[O-])cc2)c1 | -1.98%

SMILES | inhibition of the nicotinamide effect
CCCN1C(=O)C(Cc2nc3ccccc3c(=O)n2-c2ccccc2)c2cc(C)ccc21 (centres undefined) | 38.7% (active)
O=C(CN1C(=O)CCC1=O)Nc1ccc(S(=O)(=O)N2CCOCC2)cc1 | -14.7%
Cc1c(C2=CCN(S(=O)(=O)c3ccc(Cl)cc3)CC2)c2ccccc2n1C | 2.05%
Cc1ccc2sc(NNC(=O)c3ccc4c(c3)OCCO4)nc2c1C | 0%
O=C(Cc1cccc2ccccc12)NCCC1=CCCCC1 | 10.1%
CCCCCOc1ccc(/C=C/C(=O)NCCc2nc3ccccc3[nH]2)cc1OC | 3.92%
CCOc1ccc2nc(C(=O)N3CCCC(C)C3)sc2c1 (centres undefined) | -4.7%
CN(c1ccccc1)c1nc(N)c([N+](=O)[O-])c(NCc2ccco2)n1 | 8.11%
COC(=O)C1=NNC2(c3ccc(C)cc3)C(=O)N(c3cccc(C)c3C)C(=O)C12 (centres undefined) | 14.3%
CC1(C)CC(=O)C(N=Nc2ccc(S(=O)(=O)N3CCCCCC3)cc2)=C(O)C1 | -0.81%
S=C(NCCc1ccccc1)NCC1CCCO1 (centres undefined) | 1.76%
Cn1c(=O)c(C(=O)Nc2ncccn2)c(O)c2ccccc21 | -13.7%
O=C(CSc1ccccn1)Nc1nc2c(ccc3ccccc32)s1 | -4.27%
Oc1c(CN2CCN(c3ccc(F)cc3)CC2)cc(Cl)c2cccnc12 | -13.6%
COc1ccc([C@H]2[C@H](C(C)=O)N3N=Cc4ccccc4C3C23C(=O)OC(C)(C)OC3=O)cc1 (some centres undefined) | 30.5% (active)
O=C(CSc1nc2ccccc2o1)N1c2ccccc2Sc2ccc(Cl)cc21 | -7.73%
O=C(Cc1ccccc1)NCc1ccc(F)cc1 | -0.44%
COc1cc(OC)c(-n2cc(-c3ccc(Cl)cc3)[nH]c2=O)cc1Cl | -0.64%
Cc1cccc(N=C2NN=C(c3c[nH]c4ccccc34)CS2)c1 | 5.95%
O=c1c2ccccc2nc(CSc2nnnn2-c2ccccc2)n1-c1ccccc1 | -5.7%
Cc1ccccc1NC(=O)c1ccccc1 | 43.2% (active)
Cc1nn(CC(=O)Nc2ccc(N(C)C)cc2)c(C)c1[N+](=O)[O-] | -0.66%
Cn1c2ccccc2c(=O)c2c(=O)n(Cc3ccco3)c(COc3ccccc3)nc21 | 17.5%
CC(C)Oc1c(Br)cc(Br)cc1/C=N/NC(N)=S | 0.87%

SMILES | inhibition of the nicotinamide effect
COC(=O)C1=CN(C)C=C(C(=O)OC)C1c1ccc(Cl)cc1Cl | -5.36%
Cc1cc(C(=O)N/N=C/c2cc([N+](=O)[O-])cc(C)c2O)n[nH]1 | -1.48%
COc1ccc(C(=O)COC(=O)c2ccc3ccccc3n2)cc1 | -4.94%
O=C(/C=C\NCC(=O)c1ccccc1)c1ccccc1 | 3.73%
CC12CN3CC(C)(CN(C1)C3c1ccc(Cl)cc1Cl)C2=O (centres undefined) | 30.1% (active)
Cc1ccc(C)c2[nH]c(=O)c(CCNC(=O)c3cccs3)cc12 | -0.37%
CC(=O)c1cc(C#N)c(SCC(=O)C(C)(C)C)nc1C | -19%
CCCCN(C)c1ccc([N+](=O)[O-])cc1 | 0.62%
CCc1cc(-c2n[nH]c(=S)n2CC(C)C)cs1 | 7.5%
NC(=S)N/N=C/c1coc2cc(Cl)ccc2c1=O | 38.1% (active)
COC(=O)c1ccc(/C=N\n2c(C)nnc2C)cc1 | 27.3% (active)
NC(=O)c1ccccc1N=Cc1ccc2ccccc2c1 | 8.87%
Cc1nnc(NC(=O)/C=C/c2ccco2)s1 | -3.6%
Cc1ccccc1N/C(SCc1ccc(Cl)cc1)=C(/C#N)C(N)=O | 1.27%
O=C(OCc1ccc(Br)cc1)c1cccc(-c2nnc(-c3ccccc3)o2)c1 | 10.4%
COc1ccccc1C1CC(=O)n2c(nc(-c3ccccc3)c2-c2ccccc2)S1 (centres undefined) | 0.78%
CSCc1ccc(C(=O)Nc2cc(C)cc(C)c2)cc1 | 1.95%
S=C1Nc2cc(Cl)ccc2Sc2ccccc21 | 2.87%
CC1(C)CC(=O)C=C(NC2CC(C)(C)NC(C)(C)C2)C1 | 5.33%
O=C1CC(c2ccccc2)CC(O)=C1C=NCCN1CCOCC1 (centres undefined) | 70.8% (active)
COc1cccc(NC(=O)Cc2ccc(C)cc2)c1 | -12.4%
COc1ccc(CNc2ccc3c(c2)CCC3)cc1OC | -10.1%
CCOC(=O)C(C)Sc1nnc(CSc2nc3nc(C)cc(C)n3n2)o1 (centres undefined) | -1.15%
O=C(/C=C/c1ccccc1[N+](=O)[O-])NCC1CCCO1 (centres undefined) | 1.94%

SMILES | inhibition of the nicotinamide effect
O=C(C(Cl)Cl)N1CCN(c2ccccn2)CC1 | 1.15%
O=C1OC(c2ccc(Cl)cc2)=N/C1=C\c1cccnc1 | 20.7%
S=C(Nc1cccc(Cl)c1)Nc1ccc2cn[nH]c2c1 | 32.1% (active)
CCCc1nc2c(c(=O)c3ccccc3n2C)c(=O)n1C1CCCCCC1 | 47.5% (active)
N#CCSc1nc2ccccc2c(=O)n1-c1ccccc1 | -7.51%
Cc1noc(/C=C/c2ccco2)c1S(=O)(=O)N1CCC(C(=O)Nc2ccc(Cl)cn2)CC1 | 10.7%
Cc1cc(=O)[nH]c(SCC(N)=O)c1C#N | -13.6%
O=C(NCCc1ccccc1)C1CCC(Cn2c(=O)c3ccccc3n(Cc3cccnc3)c2=O)CC1 (centres undefined) | 0.76%
Oc1ccc(Cl)cc1/C=N/c1nc2ccccc2[nH]1 | 6.53%
CCC(=NC1CC(C)(C)NC(C)(C)C1)C1=C(O)CC(C)(C)CC1=O | 36.4% (active)
O=C(Oc1ccc([N+](=O)[O-])cc1)c1ccc2ccccc2n1 | 75.9% (active)
CC1CN(S(=O)(=O)c2ccc(C(=O)Nc3sccc3C(N)=O)cc2)CC(C)O1 (centres undefined) | 0.65%
COc1ccc(NS(=O)(=O)c2ccc(NC(=S)NC(=O)/C=C/c3ccc(C)cc3)cc2)nn1 | -1.4%
O=C(OC1CCOC1=O)c1cccc(S(=O)(=O)Nc2ccc(F)cc2)c1 (centres undefined) | 1.4%
CCC1=NN(C(=O)Cc2ccc([N+](=O)[O-])cc2)C(O)(c2ccc(Br)cc2)C1 (centres undefined) | 3.83%
CCS(=O)(=O)Nc1cccc(-c2cc(-c3ccccc3)c3cc(C)ccc3n2)c1 | 1.36%
CCCn1c(=O)c2c(C(F)(F)F)cc(-c3cccs3)nc2n(CCC)c1=O | 3.84%
Cc1cccc(OP(=O)(Nc2c(C)n(C)n(-c3ccccc3)c2=O)Oc2cccc(C)c2)c1 | 0%
O=C(Nc1cc(C(F)(F)F)ccc1Cl)C(=O)N1CCCCC1 | -4.64%
CCN(c1ccccc1)S(=O)(=O)c1ccc(N)cc1 | -3.49%
COc1ccc(-n2c(=S)[nH]c3sc4c(c3c2=O)CCc2ccccc2-4)cc1 | 8.03%
CCOC12CC(C)(C)CC(C)(CC3=C1C(=O)CC(C)(C)C3)C2 (centres undefined) | 7.4%
